Reference: ChEMBL document CHEMBL4011649 (J Med Chem, 2017)
One block for each compound: values may come before it. Calls of active or inactive are those of the source. The calls are words filed in the database; no cut-off is given here.

Tests used:
[1] = target: 5-HT2B receptor (Homo sapiens, UniProt P41595); test: Agonist activity at human 5-HT2B receptor expressed in Flp-IN HEK293 cells assessed as induction of calcium flux measured every second for 5 mins by Fluo-4 dye based FLIPR assay relative to serotonin; format: cell-based; conditions: Flp-IN HEK293 cells expressing human 5-HT2B receptor
Chain of 5-HT2B receptor (P41595 whole entry): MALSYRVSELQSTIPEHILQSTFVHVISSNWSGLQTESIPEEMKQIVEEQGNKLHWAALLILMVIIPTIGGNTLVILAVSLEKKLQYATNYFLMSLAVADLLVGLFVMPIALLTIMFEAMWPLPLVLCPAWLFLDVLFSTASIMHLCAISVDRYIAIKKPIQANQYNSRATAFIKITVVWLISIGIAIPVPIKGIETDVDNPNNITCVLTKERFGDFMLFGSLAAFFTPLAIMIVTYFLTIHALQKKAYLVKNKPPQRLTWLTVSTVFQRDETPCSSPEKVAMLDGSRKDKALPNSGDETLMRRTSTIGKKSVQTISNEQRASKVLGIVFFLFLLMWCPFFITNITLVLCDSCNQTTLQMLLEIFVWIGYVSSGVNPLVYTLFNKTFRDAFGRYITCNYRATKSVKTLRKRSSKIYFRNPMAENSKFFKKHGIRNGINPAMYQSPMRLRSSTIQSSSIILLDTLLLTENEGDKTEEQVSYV

[2] = target: T1, 5-hydroxytryptamine receptor 2A (Homo sapiens, UniProt P28223); test: Agonist activity at human 5-HT2A receptor expressed in Flp-IN HEK293 cells assessed as induction of calcium flux measured every second for 5 mins by Fluo-4 dye based FLIPR assay; format: cell-based
T1 sequence (P28223 whole entry): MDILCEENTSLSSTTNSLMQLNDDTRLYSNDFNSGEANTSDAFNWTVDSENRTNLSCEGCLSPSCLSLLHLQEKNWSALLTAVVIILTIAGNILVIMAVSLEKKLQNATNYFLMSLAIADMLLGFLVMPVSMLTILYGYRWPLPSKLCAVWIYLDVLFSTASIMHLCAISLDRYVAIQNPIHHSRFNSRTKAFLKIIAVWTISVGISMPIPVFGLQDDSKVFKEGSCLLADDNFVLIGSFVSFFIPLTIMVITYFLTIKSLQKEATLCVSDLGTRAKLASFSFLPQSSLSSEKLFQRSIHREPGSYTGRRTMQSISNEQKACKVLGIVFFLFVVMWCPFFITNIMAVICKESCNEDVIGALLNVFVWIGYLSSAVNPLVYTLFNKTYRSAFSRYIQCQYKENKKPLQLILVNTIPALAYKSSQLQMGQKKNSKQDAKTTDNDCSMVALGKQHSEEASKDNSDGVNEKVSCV

[3] = target: T2, 5-hydroxytryptamine receptor 2B (Homo sapiens, UniProt P41595); test: Agonist activity at human 5-HT2B receptor expressed in Flp-IN HEK293 cells assessed as induction of calcium flux measured every second for 5 mins by Fluo-4 dye based FLIPR assay; format: cell-based
T2 sequence (P41595 whole entry, canonical isoform): as the sequence (P41595 whole entry) above

[4] = target: T3, 5-hydroxytryptamine receptor 2C (Homo sapiens) (UniProt P28335); test: Agonist activity at human 5-HT2C-INI receptor isoform expressed in Flp-IN HEK293 cells assessed as induction of Gq-mediated calcium flux measured every second for 5 mins by Fluo-4 dye based FLIPR assay relative to serotonin; format: functional, cell-based
T3 sequence (whole entry): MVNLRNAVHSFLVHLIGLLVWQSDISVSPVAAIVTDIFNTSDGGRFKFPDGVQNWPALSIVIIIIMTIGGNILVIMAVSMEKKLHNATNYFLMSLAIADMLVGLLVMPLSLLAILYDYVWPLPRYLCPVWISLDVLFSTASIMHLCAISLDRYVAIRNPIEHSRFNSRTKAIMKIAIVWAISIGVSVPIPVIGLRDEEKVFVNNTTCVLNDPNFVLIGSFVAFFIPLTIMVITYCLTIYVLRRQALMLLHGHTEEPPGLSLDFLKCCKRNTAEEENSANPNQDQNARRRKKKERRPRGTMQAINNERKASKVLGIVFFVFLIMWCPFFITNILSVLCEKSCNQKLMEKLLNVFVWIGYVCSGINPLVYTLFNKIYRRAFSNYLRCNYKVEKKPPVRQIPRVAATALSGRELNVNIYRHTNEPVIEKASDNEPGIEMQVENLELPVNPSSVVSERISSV

[5] = target: T4, 5-hydroxytryptamine receptor 2C (Homo sapiens, UniProt P28335); test: Agonist activity at human 5-HT2C-INI receptor isoform expressed in Flp-IN HEK293 cells assessed as induction of Gq-mediated calcium flux measured every second for 5 mins by Fluo-4 dye based FLIPR assay; format: functional, cell-based; conditions: read-out: EC50
T4 sequence (P28335 whole entry): T3 sequence (whole entry)

[6] = target: 5-HT2A receptor (Homo sapiens, UniProt P28223); test: Agonist activity at human 5-HT2A receptor expressed in Flp-IN HEK293 cells assessed as induction of calcium flux measured every second for 5 mins by Fluo-4 dye based FLIPR assay relative to serotonin; format: cell-based; conditions: Flp-IN HEK293 cells expressing human 5-HT2A receptor
Chain of 5-HT2A receptor (P28223 whole entry): as the sequence (P28223 whole entry) above

[7] = target: T2, 5-hydroxytryptamine receptor 2B; test: Agonist activity at human 5-HT2B receptor expressed in Flp-IN HEK293 cells assessed as induction of calcium flux up to 10 uM measured every second for 5 mins by Fluo-4 dye based FLIPR assay; format: cell-based; conditions: hek293, 5 min
[8] = target: T1, 5-hydroxytryptamine receptor 2A; test: Agonist activity at human 5-HT2A receptor expressed in Flp-IN HEK293 cells assessed as induction of calcium flux up to 10 uM measured every second for 5 mins by Fluo-4 dye based FLIPR assay; format: cell-based; conditions: hek293, 5 min
[9] = target: T3, 5-hydroxytryptamine receptor 2C (Homo sapiens); test: Agonist activity at human 5-HT2C-INI receptor isoform expressed in Flp-IN HEK293 cells assessed as induction of Gq-mediated calcium flux up to 10 uM measured every second for 5 mins by Fluo-4 dye based FLIPR assay; format: functional, cell-based
[10] = target: T3, 5-hydroxytryptamine receptor 2C (Homo sapiens); test: Agonist activity at tTA containing TEV cleavage site-fused 5-HT2C-INI receptor isoform (unknown origin) expressed in TEV-fused beta-arrestin2 expressing HEK cells assessed as induction of beta-arrestin2 recruitment up to 10 uM after 20 hrs by Tango assay; format: cell-based
How it was run: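 HTLA cells (HEK cells with TEV-fused β-arrestin-2 and tTA-driven luciferase) transfected with tTA-fused 5-HT2C-INI receptor carrying a TEV site. Luminescence read after 20 min lysis at room temperature. Normalized to % 5-HT and fitted sigmoidally. NA means no activity up to 10 μM. Mean of n = 3.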

[11] = target: T3, 5-hydroxytryptamine receptor 2C (Homo sapiens); test: Ratio of Emax to EC50 for human 5-HT2C-INI receptor isoform expressed in Flp-IN HEK293 cells; format: cell-based

SMILES: COc1ccc(F)cc1C1CC1CNCc1cccc2cccnc12 (racemic)
Emax at 5 min [1]: 73%
EC50 [2]: 460 nM
EC50 [3]: 87 nM
Emax [4]: 84%
EC50 [5]: 530 nM
Emax at 5 min [6]: 69%

SMILES: COc1ccc(F)cc1C1CC1CNCc1sccc1OC.Cl (racemic)
EC50 [2]: 148 nM
Activity [7]: Not Active
Emax [4]: 66%
EC50 [5]: 121 nM
Emax at 5 min [6]: 102%

SMILES: COc1ccc(F)cc1C1CC1CNCc1ccccc1C#N (racemic)
Emax at 5 min [1]: 82%
EC50 [2]: 721 nM
EC50 [3]: 238 nM
Emax [4]: 30%
EC50 [5]: 245 nM
Emax at 5 min [6]: 63%

SMILES: C=CCOc1ccc(F)cc1[C@H]1C[C@@H]1CNC.Cl
EC50 [2]: 284 nM
Activity [7]: Not Active
Emax [4]: 15%
EC50 [5]: 13 nM
Emax at 5 min [6]: 19%

SMILES: COc1ccc(CNC[C@H]2C[C@@H]2c2cc(F)ccc2OC)cc1.Cl
Activity [7]: Not Active
Emax [4]: 71%
EC50 [5]: 1200 nM
Activity [8]: Not Active

SMILES: COc1ccc(F)cc1C1CC1CNCc1ccccc1C(N)=O (racemic)
Emax at 5 min [1]: 82%
EC50 [2]: 1310 nM
EC50 [3]: 335 nM
Emax [4]: 31%
EC50 [5]: 409 nM
Emax at 5 min [6]: 67%

SMILES: COc1ccc(F)cc1C1CC1CNC1CC1 (racemic)
Emax at 5 min [1]: 14%
EC50 [2]: 1090 nM
EC50 [3]: 641 nM
Emax [4]: 70%
EC50 [5]: 399 nM
Emax at 5 min [6]: 69%

SMILES: COc1ccccc1CN(C)CC1CC1c1cc(F)ccc1OC.Cl (racemic)
EC50 [2]: 2540 nM
Activity [7]: Not Active
Emax [4]: 49%
EC50 [5]: 670 nM
Emax at 5 min [6]: 24%

SMILES: COc1ccc(F)cc1C1CC1CNCC1CC1.Cl (racemic)
EC50 [2]: 4260 nM
Activity [9]: inactive
Activity [7]: Not Active
Emax at 5 min [6]: 43%

SMILES: COc1ccc(F)cc1C1CC1CNCC1CCCCC1.Cl (racemic)
Activity [7]: Not Active
Emax [4]: 15%
EC50 [5]: 95 nM
Activity [8]: Not Active

Emax at 5 min [1]: 32%
EC50 [2]: 1290 nM
EC50 [3]: 274 nM
Emax [4]: 65%
EC50 [5]: 433 nM
Emax at 5 min [6]: 66%
SMILES: COc1ccc(F)cc1C1CC1CNCc1cccnc1OC (racemic)

SMILES: COc1cccc(CNC[C@H]2C[C@@H]2c2cc(F)ccc2OC)c1.Cl
EC50 [2]: 3700 nM
Activity [7]: Not Active
Emax [4]: 83%
EC50 [5]: 231 nM
Emax at 5 min [6]: 70%

Activity [9]: inactive
Activity [7]: Not Active
Activity [8]: Not Active
SMILES: CNC[C@H]1C[C@@H]1c1cc(F)ccc1OCCF.Cl

SMILES: COc1ccc(F)cc1C1CC1CNCc1cccc2ccsc12 (racemic)
Emax at 5 min [1]: 79%
EC50 [2]: 2220 nM
EC50 [3]: 807 nM
Emax [4]: 94%
EC50 [5]: 777 nM
Emax at 5 min [6]: 70%

SMILES: CNC[C@H]1C[C@@H]1c1cc(F)ccc1OC
Emax at 5 min [1]: 54%
EC50 [2]: 271 nM
Activity [10]: inactive
EC50 [3]: 89 nM
Emax [4]: 71%
EC50 [5]: 23 nM
log(ratio) [11]: 7.49
Emax at 5 min [6]: 79%

SMILES: COc1cscc1CNCC1CC1c1cc(F)ccc1OC.Cl (racemic)
EC50 [2]: 145 nM
Activity [7]: Not Active
Emax [4]: 65%
EC50 [5]: 228 nM
Emax at 5 min [6]: 89%

SMILES: COc1ccccc1CCNCC1CC1c1cc(F)ccc1OC (racemic)
EC50 [2]: 307 nM
Emax at 5 min [6]: 59%
